pKi: −log10 of the molar value. Values after ≈ are worked out from the molar mass of the structure shown. Active and inactive are the calls of the source. The rule behind the calls is not given here.
Tests used:
[1] = test system: Achromobacter xylosoxidans; test: Antibacterial activity against Achromobacter xylosoxidans MER by agar dilution method; assay type: functional
In short: (§1)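 MICs of β-lactams measured by agar dilution, with interpretation per CLSI guidelines. Combination tests used clavulanic acid or tazobactam at a fixed 4 μg/ml. Reference strain CIP69598 and clinical isolates MER, TB1, LOL and DUC, identified by API 32-GN. Cultures routinely grown in TS broth at 37°C.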

[2] = test system: Achromobacter xylosoxidans; test: Antibacterial activity against Achromobacter xylosoxidans DUC by agar dilution method; assay type: functional; in short: as §1
[3] = test system: Achromobacter xylosoxidans; test: Antibacterial activity against Achromobacter xylosoxidans LOL in presence of 4 ug/ml clavulanic acid by agar dilution method; assay type: functional; in short: as §1
Escherichia coli [4] = test: microbe, parasite or virus in culture; assay type: functional; settings: TOP10
Escherichia coli [5] = test: Antibacterial activity against Escherichia coli TOP10 in presence of 4 ug/ml clavulanic acid by agar dilution method; assay type: functional
In short: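 Agar dilution MICs of β-lactams, with clavulanic acid held at a fixed 4 μg/ml alongside each β-lactam. Results were interpreted against CLSI guidelines. Strains were routinely grown in Trypticase soy broth at 37°C. The E. coli TOP10 host was tested, including TOP10 carrying a pBK-CMV clone of the chromosomal A. xylosoxidans CIP69598 class D β-lactamase gene.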

[6] = test system: Achromobacter xylosoxidans; test: Antibacterial activity against Achromobacter xylosoxidans DUC in presence of 4 ug/ml clavulanic acid by agar dilution method; assay type: functional; in short: as §1
Escherichia coli [7] = test: Antibacterial activity against Escherichia coli TOP10 harboring recombinant p6S3 expressing beta lactamase OXA-114a in presence of 4 ug/ml clavulanic acid by agar dilution method; assay type: functional
In short: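 Agar dilution MIC with clavulanic acid held at a fixed 4 μg/ml; interpreted per CLSI guidelines. Host E. coli TOP10 was electroporated with p6S3, a kanamycin-resistant pBK-CMV vector carrying a Sau3AI partial-digest fragment of A. xylosoxidans CIP69598 genomic DNA. Routine growth was in Trypticase soy broth at 37°C.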

[8] = test system: Achromobacter xylosoxidans; test: Antibacterial activity against Achromobacter xylosoxidans TB1 in presence of 4 ug/ml clavulanic acid by agar dilution method; assay type: functional; in short: as §1
[9] = test system: Achromobacter xylosoxidans; test: Antibacterial activity against Achromobacter xylosoxidans MER in presence of 4 ug/ml clavulanic acid by agar dilution method; assay type: functional; in short: as §1
[10] = test system: Achromobacter xylosoxidans; test: Antibacterial activity against Achromobacter xylosoxidans CIP69598 in presence of 4 ug/ml clavulanic acid by agar dilution method; assay type: functional; in short: as §1
[11] = test system: Achromobacter xylosoxidans; test: Antibacterial activity against Achromobacter xylosoxidans CIP69598 by agar dilution method; assay type: functional; in short: as §1
[12] = test system: Achromobacter xylosoxidans; test: Antibacterial activity against Achromobacter xylosoxidans LOL by agar dilution method; assay type: functional; in short: as §1
[13] = test system: Achromobacter xylosoxidans; test: Activity of Achromobacter xylosoxidans CIP69598 beta-lactamase OXA-114a expressed in Escherichia coli TOP10 assessed as compound hydrolysis
In short: (§2)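 OXA-114a purified from E. coli TOP10(p6S3) grown overnight in TS broth with kanamycin 30 μg/ml and ampicillin 50 μg/ml, by sonication, spermine, Q-Sepharose (pH 8.8) and S-Sepharose (pH 6.5) steps. Initial hydrolysis rates read by UV spectrophotometry at 30°C in 100 mM Tris-H2SO4-300 mM K2SO4 pH 7.0 with 10 mM NaHCO3. kcat and Km are means of three independent experiments.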

Escherichia coli [14] = test: Antibacterial activity against Escherichia coli TOP10 by agar dilution method; assay type: functional
In short: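 MIC determined by agar dilution; results interpreted per CLSI guidelines. E. coli TOP10 serves as the cloning host. Bacteria were routinely grown in Trypticase soy broth at 37°C.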

[15] = test system: Achromobacter xylosoxidans; test: Antibacterial activity against Achromobacter xylosoxidans TB1 by agar dilution method; assay type: functional; in short: as §1
[16] = test system: Achromobacter xylosoxidans; test: Ratio of Kcat to Km for Achromobacter xylosoxidans CIP69598 beta-lactamase OXA-114a expressed in Escherichia coli TOP10; set-up: unit not given here; in short: as §2
[17] = test system: Achromobacter xylosoxidans; test: Induction of Achromobacter xylosoxidans CIP69598 beta-lactamase OXA-114a expressed in Escherichia coli TOP10 assessed as imipenem hydrolysis
In short: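 Hydrolysis measured with 100 μM benzylpenicillin or imipenem as substrate. One unit hydrolyzes 1 μmol substrate/min. Protein measured against a bovine albumin standard.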

[18] = test system: Achromobacter xylosoxidans; test: Antibacterial activity against Achromobacter xylosoxidans LOL in presence of 4 ug/ml Tazobactam by agar dilution method; assay type: functional; in short: as §1
[19] = test system: Achromobacter xylosoxidans; test: Antibacterial activity against Achromobacter xylosoxidans MER in presence of 4 ug/ml Tazobactam by agar dilution method; assay type: functional; in short: as §1
Escherichia coli [20] = test: Antibacterial activity against Escherichia coli TOP10 harboring recombinant p6S3 expressing beta lactamase OXA-114a in presence of 4 ug/ml Tazobactam by agar dilution method; assay type: functional
In short: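 MICs by agar dilution, with tazobactam held at a fixed 4 μg/ml and results read against CLSI guidelines. Strain is E. coli TOP10 carrying p6S3, a kanamycin-resistant pBK-CMV vector holding a partial Sau3AI fragment of A. xylosoxidans CIP69598 genomic DNA. It was selected on ticarcillin 50 mg/liter plus kanamycin 30 mg/liter. Cultures were routinely grown in TS broth at 37°C.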

[21] = Inhibition of Achromobacter xylosoxidans CIP69598 beta-lactamase OXA-114a expressed in Escherichia coli TOP10 assessed as reduction of benzyl-penicillin hydrolysis
In short: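 Ki obtained by competition with benzylpenicillin as reporter substrate. Purified enzyme, 30°C, 100 mM Tris-H2SO4-300 mM K2SO4 pH 7.0 with 10 mM NaHCO3. Initial rates read by UV spectrophotometry. Means of three independent experiments.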

[22] = test system: Achromobacter xylosoxidans; test: Antibacterial activity against Achromobacter xylosoxidans CIP69598 in presence of 4 ug/ml Tazobactam by agar dilution method; assay type: functional; in short: as §1
Escherichia coli [23] = test: Antibacterial activity against Escherichia coli TOP10 in presence of 4 ug/ml Tazobactam by agar dilution method; assay type: functional
In short: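 Plasmid-free E. coli TOP10 cloning host, tested by agar dilution MIC with tazobactam at a fixed 4 μg/ml and interpreted per CLSI guidelines. Cultures were routinely grown in Trypticase soy broth at 37°C.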

[24] = test system: Achromobacter xylosoxidans; test: Antibacterial activity against Achromobacter xylosoxidans DUC in presence of 4 ug/ml Tazobactam by agar dilution method; assay type: functional; in short: as §1
[25] = test system: Achromobacter xylosoxidans; test: Antibacterial activity against Achromobacter xylosoxidans TB1 in presence of 4 ug/ml Tazobactam by agar dilution method; assay type: functional; in short: as §1

Compound	MIC [1] [µg/mL]	MIC [2] [µg/mL]	MIC (Escherichia coli [4]) [µg/mL]	MIC [11] [µg/mL]	MIC [12] [µg/mL]	kcat [13] [s⁻¹]	MIC (Escherichia coli [14]) [µg/mL]	MIC [15] [µg/mL]	other results
CC1(C)S[C@@H]2[C@H](NC(=O)[C@H](C(=O)O)c3ccsc3)C(=O)N2[C@H]1C(=O)O [TICARCILLIN]	1 (≈ 2.6 µM)	1 (≈ 2.6 µM)	4 (≈ 10.4 µM)	4 (≈ 10.4 µM)	> 64	0.1	2 (≈ 5.2 µM)	1 (≈ 2.6 µM)	MIC [3]: > 64 µg/mL; MIC (Escherichia coli [5]): 2 µg/mL; MIC [6]: 1 µg/mL; MIC (Escherichia coli [7]): 4 µg/mL; MIC [8]: 1 µg/mL; MIC [9]: 1 µg/mL; MIC [10]: 4 µg/mL; Km [13]: 40 µM; Ratio [16]: 2.5
CO[C@@]1(NC(=O)Cc2cccs2)C(=O)N2C(C(=O)O)=C(COC(N)=O)CS[C@@H]21 [CEFOXITIN]	> 64	> 64	4 (≈ 9.36 µM)	> 64	> 64	< 0.01	4 (≈ 9.36 µM)	> 64	Activity [17]: inactive
CC1(C)S[C@@H]2[C@H](NC(=O)Cc3ccccc3)C(=O)N2[C@H]1C(=O)O	–	–	–	–	–	0.1	–	–	Km [13]: 10 µM; Ratio [16]: 10
CO/N=C(\C(=O)N[C@@H]1C(=O)N2C(C(=O)O)=C(COC(C)=O)CS[C@H]12)c1csc(N)n1 [CEFOTAXIME]	> 64	> 64	0.25 (≈ 0.549 µM)	> 64	> 64	< 0.01	0.12 (≈ 0.263 µM)	> 64	–
CO/N=C(\C(=O)N[C@@H]1C(=O)N2C(C(=O)[O-])=C(C[N+]3(C)CCCC3)CS[C@H]12)c1csc(N)n1	> 64	> 64	0.12 (≈ 0.25 µM)	64 (≈ 133 µM)	> 64	–	–	> 64	–
C[C@H]1[C@H](NC(=O)/C(=N\OC(C)(C)C(=O)O)c2csc(N)n2)C(=O)N1S(=O)(=O)O [AZTREONAM]	> 64	> 64	–	> 64	> 64	–	–	> 64	–
CC(=O)OCC1=C(C(=O)O)N2C(=O)[C@@H](NC(=O)Cc3cccs3)[C@H]2SC1 [CEPHALOTHIN]	32 (≈ 80.7 µM)	32 (≈ 80.7 µM)	8 (≈ 20.2 µM)	> 64	> 64	0.5	2 (≈ 5.04 µM)	32 (≈ 80.7 µM)	Km [13]: 15 µM; Ratio [16]: 30
Cc1onc(-c2ccccc2)c1C(=O)N[C@@H]1C(=O)N2[C@@H]1SC(C)(C)[C@@H]2C(=O)O	–	–	–	–	–	< 0.01	–	–	–
C[C@@H](O)[C@H]1C(=O)N2C(C(=O)O)=C(SCCNC=N)C[C@H]12 [IMIPENEM ANHYDROUS]	1 (≈ 3.34 µM)	1 (≈ 3.34 µM)	–	4 (≈ 13.4 µM)	4 (≈ 13.4 µM)	> 0.1	–	1 (≈ 3.34 µM)	Activity [17]: inactive; Km [13]: > 2000 µM
CC1(C)S[C@@H]2[C@H](NC(=O)[C@H](N)c3ccc(O)cc3)C(=O)N2[C@H]1C(=O)O [AMOXICILLIN]	2 (≈ 5.47 µM)	1 (≈ 2.74 µM)	16 (≈ 43.8 µM)	16 (≈ 43.8 µM)	> 64	–	2 (≈ 5.47 µM)	8 (≈ 21.9 µM)	MIC [3]: 8 µg/mL; MIC (Escherichia coli [5]): 2 µg/mL; MIC [6]: 1 µg/mL; MIC (Escherichia coli [7]): 16 µg/mL; MIC [8]: 8 µg/mL; MIC [9]: 1 µg/mL; MIC [10]: 4 µg/mL
CCN1CCN(C(=O)N[C@@H](C(=O)N[C@@H]2C(=O)N3[C@@H]2SC(C)(C)[C@@H]3C(=O)O)c2ccccc2)C(=O)C1=O [PIPERACILLIN]	1 (≈ 1.93 µM)	1 (≈ 1.93 µM)	4 (≈ 7.73 µM)	1 (≈ 1.93 µM)	4 (≈ 7.73 µM)	0.5	1 (≈ 1.93 µM)	2 (≈ 3.86 µM)	MIC [18]: 4 µg/mL; MIC [19]: 0.5 µg/mL; MIC (Escherichia coli [20]): 4 µg/mL; pKi [21]: 6.00; MIC [22]: 0.5 µg/mL; MIC (Escherichia coli [23]): 1 µg/mL; MIC [24]: 0.5 µg/mL; Ratio [16]: 100; MIC [25]: 1 µg/mL
CO[C@@]1(NC(=O)C(C(=O)O)c2ccc(O)cc2)C(=O)N2C(C(=O)O)=C(CSc3nnnn3C)CO[C@@H]21 (stereo not given in full) [MOXALACTAM]	2 (≈ 3.84 µM)	2 (≈ 3.84 µM)	1 (≈ 1.92 µM)	2 (≈ 3.84 µM)	1 (≈ 1.92 µM)	–	1 (≈ 1.92 µM)	2 (≈ 3.84 µM)	–
CO/N=C(\C(=O)N[C@@H]1C(=O)N2C(C(=O)O)=C(COC(N)=O)CS[C@H]12)c1ccco1 [CEFUROXIME]	> 64	> 64	4 (≈ 9.43 µM)	> 64	> 64	–	2 (≈ 4.71 µM)	> 64	–
CC(C)(O/N=C(\C(=O)N[C@@H]1C(=O)N2C(C(=O)[O-])=C(C[n+]3ccccc3)CS[C@H]12)c1csc(N)n1)C(=O)O [CEFTAZIDIME]	16 (≈ 29.3 µM)	8 (≈ 14.6 µM)	0.06 (≈ 0.11 µM)	4 (≈ 7.32 µM)	4 (≈ 7.32 µM)	< 0.01	0.06 (≈ 0.11 µM)	4 (≈ 7.32 µM)	–

Reference: ChEMBL document CHEMBL1255355, “Characterization of a naturally occurring class D beta-lactamase from Achromobacter xylosoxidans” (Antimicrob Agents Chemother, 2008)
